The results in this text go back to the array DNA melting data of Ke et al. (doi:10.1101/2024.01.08.574731).

Series [1] can be described thus: melting temperature; fluorescence melt of hairpins on a sequencing array, two-state fit, raised by 9.35 °C to match UV melts. The note with it: sodium 0.088 M. A digest of the protocol: (§1)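 Melting temperature and folding enthalpy were derived from bootstrapped two-state fits. The fitted temperatures were raised by 9.35 °C to agree with UV melts, and four replicates were combined by inverse variance. The underlying data were Cy3 fluorescence images of library hairpins, with annealed Cy3 and quencher oligos, on a sequenced MiSeq flow cell in 50 mM Na-HEPES pH 8.0, 25 mM NaCl, taken in 2.5 °C steps up to 60 °C, normalised to pre-quench Cy3 and to control constructs.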

The nature of series [2]: folding enthalpy; higher = less favourable; fluorescence melt of hairpins on a sequencing array, two-state fit. The note with it: sodium 0.088 M. The method, boiled down: as §1

GCACACGAAAGTGAATGC ((((((....)))..))): in series [1], the Tm stood at 42.8 °C. Also, the folding enthalpy in series [2] is -100 kJ/mol.

For GACGCGGGAAACCACGCC (.((.((....)).)).), in series [1], the Tm amounted to 34.6 °C. Further, the folding enthalpy in series [2] is -51.8 kJ/mol.

Regarding GCATGGCGAAAGCGGTGC (((..((....))..))), the Tm in series [1] stood at 56.1 °C. Besides, the folding enthalpy in series [2] is -99.7 kJ/mol.

Take GTGCCGGGAAACTGGCGC (.(((.(....).))).): the Tm in series [1] was 53.4 °C. Besides, the folding enthalpy in series [2] is -127 kJ/mol.

As to GTATCCGAAAGGACTAC ((((((....))).))), the Tm in series [1] came to 35.9 °C. Further, in series [2], the folding enthalpy was -60 kJ/mol.

Take GAGACCCGAAAGGGCTC (((.(((....)))))): in series [1], the Tm came out at 55.4 °C. Also, in series [2], the folding enthalpy is -112 kJ/mol.

For GTCAGGGAAACCTGAC ((((((....)))))), the Tm in series [1] was determined as 61.6 °C. Besides, the folding enthalpy in series [2] is -136 kJ/mol.

For the sequence GATCCTACGAGGATC ((((((...)))))), the Tm in series [1] amounted to 53.4 °C. Further, in series [2], the folding enthalpy is -124 kJ/mol.

As for GATCACCAGGGTGATC ((((((....)))))), the Tm in series [1] was determined as 62.2 °C. For the same sequence, the folding enthalpy in series [2] is -153 kJ/mol.

Turning to GTTGACGGAAACGTTAGC (.(.(((....))).).), the Tm in series [1] came to 29.9 °C. Moreover, the folding enthalpy in series [2] was -32.8 kJ/mol.

For the sequence GTCATCGAAAGATTAGAC ((((((....)))..))), in series [1], the Tm was found to be 32.2 °C. For the same sequence, the folding enthalpy in series [2] was -58.5 kJ/mol.

For the sequence GACCCACGAAAGTGGTC (((.(((....)))))), the Tm in series [1] was 51.5 °C. The folding enthalpy in series [2] is -55.6 kJ/mol.

Consider GCTCTGCGAAAGCCGAGC ((((.((....)).)))), for which the Tm in series [1] came to 60.1 °C. Further, the folding enthalpy in series [2] was -105 kJ/mol.

In the case of GCTCAGCGAAAGCTTTGC ((..(((....)))..)), in series [1], the Tm was 38.6 °C. Further, the folding enthalpy in series [2] was -60.4 kJ/mol.

As to GGGCATCGAAAGATCCCC (((.(((....))).))), the Tm in series [1] was determined as 48.9 °C. In series [2], the folding enthalpy is -81.3 kJ/mol.

On to GCGTAGTACGC ((((...)))), for which the Tm in series [1] was determined as 53.1 °C. In series [2], the folding enthalpy is -87.2 kJ/mol.

For the sequence GGTGACGAAAGTCTAACC ((((((....)))..))), the Tm in series [1] was determined as 42.2 °C. In series [2], the folding enthalpy is -76.2 kJ/mol.

Turning to GCATCTGGAAACAGGTGC (((.(((....))).))), the Tm in series [1] is 52.2 °C. Moreover, in series [2], the folding enthalpy was -169 kJ/mol.

GGATGTACGAAAGTATCC (((..(((....)))))): the Tm in series [1] amounted to 37.9 °C. Moreover, in series [2], the folding enthalpy is -84.7 kJ/mol.

Regarding GATCTGACAACAGATC ((((((....)))))), the Tm in series [1] is 46.5 °C. Also, the folding enthalpy in series [2] was -153 kJ/mol.

As for GATCGTTCTAACGATC ((((((....)))))), the Tm in series [1] was 57.3 °C. The folding enthalpy in series [2] was -166 kJ/mol.

As for GCAGCGACGAAAGTCTGC (((..(((....)))))), in series [1], the Tm amounted to 48.3 °C. Further, the folding enthalpy in series [2] was -67.3 kJ/mol.

Turning to GGCGGAACGAAAGTTGCC (((..(((....)))))), the Tm in series [1] came to 47.6 °C. Also, in series [2], the folding enthalpy was -81.8 kJ/mol.

In the case of GAAAGCCGAAAGGCATTC (((.(((....))).))), in series [1], the Tm was 45.9 °C. Further, the folding enthalpy in series [2] was -63.4 kJ/mol.

With GCACTGCGAAAGCCCTGC (((..((....))..))), the Tm in series [1] was 28.8 °C. Also, the folding enthalpy in series [2] is -52.2 kJ/mol.

For GTCCGCGAAAGCGGGGAC ((((((....)))..))), the Tm in series [1] is 47.3 °C. The folding enthalpy in series [2] was -34.6 kJ/mol.

Take GCATTACGAAAGTACTGC (((.(((....))).))): the Tm in series [1] came out at 46.4 °C. In addition, the folding enthalpy in series [2] was -153 kJ/mol.

On to GATCCCTACGGGATC ((((((...)))))), for which, in series [1], the Tm turned out to be 67.9 °C. In series [2], the folding enthalpy is -136 kJ/mol.

Consider GCTAGACGAAAGTCCAGC (((.(((....))).))), for which the Tm in series [1] is 47.6 °C. The folding enthalpy in series [2] was -104 kJ/mol.

As for GCGTTCGAAAGAAGACGC ((((((....)))..))), in series [1], the Tm was found to be 46.9 °C. For the same sequence, in series [2], the folding enthalpy was -133 kJ/mol.

TGAGCGAAAGCTCA (((((....))))): the Tm in series [1] turned out to be 67.6 °C. Further, the folding enthalpy in series [2] was -53.7 kJ/mol.

Consider GGTTCCCGAAAGGGGACC (((.(((....))).))), for which the Tm in series [1] was 67.6 °C. Moreover, the folding enthalpy in series [2] was -129 kJ/mol.

As to GATGCGCCGAAAGGCATC (((..(((....)))))), in series [1], the Tm came out at 31.4 °C. For the same sequence, the folding enthalpy in series [2] was -51.7 kJ/mol.

In the case of GGGTCAGGAAACTGGTCC ((..(((....)))..)), the Tm in series [1] was 39.9 °C. Also, the folding enthalpy in series [2] was -126 kJ/mol.

Regarding GATATGGGAAACCGTATC ((((.((....)).)))), in series [1], the Tm came to 43 °C. Besides, in series [2], the folding enthalpy was -134 kJ/mol.

Consider GGTGACGAAAGTCGACC ((((((....))).))), for which the Tm in series [1] is 53.4 °C. For the same sequence, the folding enthalpy in series [2] was -96.6 kJ/mol.

For the sequence GTGATACGAAAGTAACAC (((.(((....))).))), the Tm in series [1] amounted to 47.6 °C. In addition, the folding enthalpy in series [2] was -143 kJ/mol.
